Source: ChEMBL document CHEMBL1145465, “PhoU is a persistence switch involved in persister formation and tolerance to multiple antibiotics and stresses in Escherichia coli” (2007)
Values after ≈ are worked out from the molar mass of the structure shown.

Tests used:
Format in all cases: functional
Escherichia coli [1] = test: Antibacterial activity against Escherichia coli K12 PhoU wild type W3110 at 6 ug/ml after 48 hrs by disc diffusion method
In short: (§1)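 Kirby-Bauer disc assay. Log-phase LB culture (10⁸ bacteria) was spread for confluent growth on LB agar. 7 mm nitrocellulose discs soaked in antibiotic at the listed concentrations were laid on the agar. Inhibition zone diameter (mm) was measured after 48 h at 37°C.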

Escherichia coli [2] = test: Antibacterial activity against Escherichia coli K12 mutant JHU313 containing plasmid PhoU at 6 ug/ml after 48 hrs by disc diffusion method
In short: (§2)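 Kirby-Bauer disc assay: log-phase LB culture was spread on LB agar for confluent growth. 7-mm nitrocellulose discs were soaked in antibiotic at the listed concentration and placed on the agar. After 48 h at 37°C, the diameter of the inhibition zone was measured in mm.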

Escherichia coli [3] = test: Antibacterial activity against Escherichia coli K12 containing PhoU mutant assessed as cell count in stationary phase at 100 ug/ml after 5 hrs
In short: (§3)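 Log-phase or stationary-phase cultures were exposed to ampicillin (100 μg/ml) or norfloxacin (3 μg/ml) in MOPS minimal medium, pH 5.0, at 37°C without shaking, for 5 h to 10 days. Aliquots were saline-washed and plated on LB for CFU/ml.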

Escherichia coli [4] = test: Antibacterial activity against Escherichia coli K12 containing deletion deltaphoU mutant assessed as cell count in stationary phase at 100 ug/ml after 5 hrs
In short: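 Wild-type W3110-derived deletion mutants were made by the Datsenko–Wanner method. Log-phase or stationary-phase cultures were exposed to ampicillin 100 μg/ml in MOPS minimal medium at pH 5.0, at 37°C without shaking. Aliquots were taken at set times, washed in saline and plated on LB for viable CFU/ml.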

Escherichia coli [5] = test: Antibacterial activity against Escherichia coli K12 containing PhoU mutant assessed as cell count in stationary phase at 100 ug/ml after 1 day; in short: as §3
Escherichia coli [6] = test: Antibacterial activity against Escherichia coli K12 PhoU wild type W3110 assessed as cell count in log phase at 100 ug/ml after 5 days
In short: (§4)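 Log-phase or stationary-phase cultures exposed to ampicillin 100 μg/ml in MOPS minimal medium (pH 5.0) at 37°C without shaking, for 5 h up to 10 days. Aliquots were taken at each time point, washed in saline and plated on LB plates for viable CFU/ml.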

Escherichia coli [7] = test: Antibacterial activity against Escherichia coli K12 PhoU wild type W3110 after 16 hrs by serial dilution method; conditions: K12, 16 h
In short: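 Serial twofold antibiotic dilutions in LB broth; log-phase inoculum 10⁶ to 10⁷ bacteria/ml; 16 h at 37°C. MIC was the lowest concentration with no visible growth. MBC was the concentration giving a 100-fold CFU drop below the seeded inoculum.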

Escherichia coli [8] = test: Antibacterial activity against Escherichia coli K12 mutant JHU313 after 16 hrs by serial dilution method; conditions: K12, 16 h
In short: (§5)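 Twofold serial antibiotic dilutions in LB broth were seeded with 10⁶–10⁷ bacteria/ml from log-phase culture and incubated 16 h at 37°C. MIC was taken as the lowest concentration with no visible growth. MBC was taken as the concentration giving a 100-fold CFU drop from the inoculum.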

Escherichia coli [9] = test: Antibacterial activity against Escherichia coli K12 mutant JHU313 containing plasmid PhoU after 16 hrs by serial dilution method; conditions: K12, 16 h; in short: as §5
Escherichia coli [10] = test: Antibacterial activity against Escherichia coli K12 mutant JHU313 containing plasmid vector after 16 hrs by serial dilution method; conditions: K12, 16 h; in short: as §5
Escherichia coli [11] = test: Antibacterial activity against Escherichia coli K12 PhoU wild type W3110 at 100 ug/ml after 48 hrs by disc diffusion method; in short: as §1
Escherichia coli [12] = test: Antibacterial activity against Escherichia coli K12 mutant JHU313 containing plasmid vector at 100 ug/ml after 48 hrs by disc diffusion method; in short: as §2
Escherichia coli [13] = test: Antibacterial activity against Escherichia coli K12 mutant JHU313 containing plasmid PhoU at 25 ug/ml after 48 hrs by disc diffusion method; in short: as §2
Escherichia coli [14] = test: Antibacterial activity against Escherichia coli K12 PhoU wild type W3110 assessed as cell count in stationary phase at 100 ug/ml after 5 hrs; in short: as §4
Escherichia coli [15] = test: Antibacterial activity against Escherichia coli K12 containing PhoU mutant assessed as cell count in log phase at 100 ug/ml after 5 hrs; in short: as §3
Escherichia coli [16] = test: Antibacterial activity against Escherichia coli K12 PhoU wild type W3110 assessed as cell count in stationary phase at 100 ug/ml after 10 days; in short: as §4
Escherichia coli [17] = test: Antibacterial activity against Escherichia coli K12 containing deletion deltaphoB mutant assessed as cell count in log phase at 100 ug/ml after 5 hrs
In short: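 Deletion mutants were made by the Datsenko–Wanner method. Log-phase or stationary-phase cultures were exposed to ampicillin at 100 μg/ml. CFU/ml was determined at the start and after 5, 24 and 72 h of exposure.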

Escherichia coli [18] = test: Antibacterial activity against Escherichia coli K12 containing PhoU mutant assessed as cell count in stationary phase at 3 ug/ml after 1 day; in short: as §3
Escherichia coli [19] = test: Antibacterial activity against Escherichia coli K12 containing deletion deltaphoU mutant assessed as cell count in log phase at 3 ug/ml after 3 days
In short: (§6)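 Log-phase or stationary-phase cultures of the ΔphoU deletion mutant (Datsenko–Wanner construction) were exposed to norfloxacin 3 μg/ml in MOPS minimal medium, pH 5.0, at 37°C without shaking, for up to 10 days. Sampled aliquots were washed in saline and plated on LB agar for CFU/ml.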

Escherichia coli [20] = test: Antibacterial activity against Escherichia coli K12 containing deletion deltaphoU mutant assessed as cell count in stationary phase at 3 ug/ml after 3 days; in short: as §6
Escherichia coli [21] = test: Antibacterial activity against Escherichia coli K12 PhoU wild type W3110 at 2 ug/ml after 48 hrs by disc diffusion method; in short: as §1
Escherichia coli [22] = test: Antibacterial activity against Escherichia coli K12 mutant JHU313 containing plasmid PhoU at 2 ug/ml after 48 hrs by disc diffusion method; in short: as §2
Escherichia coli [23] = test: Antibacterial activity against Escherichia coli K12 containing deletion deltaphoU mutant assessed as cell count in log phase at 3 ug/ml after 5 days; in short: as §6
Escherichia coli [24] = test: Antibacterial activity against Escherichia coli K12 PhoU wild type W3110 assessed as cell count in log phase at 3 ug/ml after 1 week; in short: as §3
Escherichia coli [25] = test: Antibacterial activity against Escherichia coli K12 PhoU wild type W3110 at 0.5 ug/ml after 48 hrs by disc diffusion method; in short: as §1
Escherichia coli [26] = test: Antibacterial activity against Escherichia coli K12 mutant JHU313 containing plasmid PhoU at 0.5 ug/ml after 48 hrs by disc diffusion method; in short: as §2
Escherichia coli [27] = test: Antibacterial activity against Escherichia coli K12 mutant JHU313 at 0.1 ug/ml after 48 hrs by disc diffusion method; in short: as §2
Escherichia coli [28] = test: Antibacterial activity against Escherichia coli K12 PhoU wild type W3110 assessed as cell count in log phase at 3 ug/ml after 5 hrs; in short: as §3
Escherichia coli [29] = test: Antibacterial activity against Escherichia coli K12 containing deletion deltaphoU mutant assessed as cell count in stationary phase at 3 ug/ml after 1 week; in short: as §6
Escherichia coli [30] = test: Antibacterial activity against Escherichia coli K12 containing PhoU mutant assessed as cell count in log phase at 3 ug/ml after 10 days; in short: as §3

In the case of `CC1(C)S[C@@H]2[C@H](NC(=O)[C@H](N)c3ccccc3)C(=O)N2[C@H]1C(=O)O` [AMPICILLIN], the inhibition zone (IZ) (Escherichia coli [1]) is reported as 25 mm, the inhibition zone (IZ) (Escherichia coli [2]) is reported as 32 mm and the CFU (Escherichia coli [3]) is reported as 2 10^8/ml. For the same compound, the CFU (Escherichia coli [4]) was 2 10^8/ml, the CFU (Escherichia coli [5]) was 1 10^7/ml and the CFU (Escherichia coli [6]) was 0 mL⁻¹. For the same compound, the MBC (Escherichia coli [7]) was 12.5 µg/mL (≈ 35.8 µM), the MIC (Escherichia coli [7]) was 3.1 µg/mL (≈ 8.87 µM) and the MBC (Escherichia coli [8]) was 6.25 µg/mL (≈ 17.9 µM). It also gave an MIC (Escherichia coli [8]) of 1.5 µg/mL (≈ 4.29 µM), an MBC (Escherichia coli [9]) of 12.5 µg/mL (≈ 35.8 µM) and an MIC (Escherichia coli [9]) of 3.1 µg/mL (≈ 8.87 µM). The MBC (Escherichia coli [10]) was 6.25 µg/mL (≈ 17.9 µM), the MIC (Escherichia coli [10]) was 1.5 µg/mL (≈ 4.29 µM) and the inhibition zone (IZ) (Escherichia coli [11]) was 35 mm. The inhibition zone (IZ) (Escherichia coli [12]) was 45 mm, the inhibition zone (IZ) (Escherichia coli [13]) was 36 mm and the CFU (Escherichia coli [14]) was 5 10^9/ml. For the same compound, the CFU (Escherichia coli [15]) was 20 mL⁻¹, the CFU (Escherichia coli [16]) was 2 10^5/ml and the CFU (Escherichia coli [17]) was 6 10^3/ml.

`CCn1cc(C(=O)O)c(=O)c2cc(F)c(N3CCNCC3)cc21` [NORFLOXACIN] was tested, and the CFU (Escherichia coli [18]) was 4.5 10^7/ml, the CFU (Escherichia coli [19]) was 0 mL⁻¹ and the CFU (Escherichia coli [20]) was 3 10^5/ml. For the same compound, the inhibition zone (IZ) (Escherichia coli [21]) was 30 mm, the inhibition zone (IZ) (Escherichia coli [22]) was 35 mm and the CFU (Escherichia coli [23]) was 0 mL⁻¹. It also gave a CFU (Escherichia coli [24]) of 0 mL⁻¹, an MBC (Escherichia coli [7]) of 1 µg/mL (≈ 3.13 µM) and an MIC (Escherichia coli [7]) of 0.5 µg/mL (≈ 1.57 µM). The MBC (Escherichia coli [8]) was 0.5 µg/mL (≈ 1.57 µM), the MIC (Escherichia coli [8]) was 0.125 µg/mL (≈ 0.391 µM) and the MBC (Escherichia coli [9]) was 1 µg/mL (≈ 3.13 µM). For the same compound, the MIC (Escherichia coli [9]) was 0.5 µg/mL (≈ 1.57 µM), the MBC (Escherichia coli [10]) was 0.5 µg/mL (≈ 1.57 µM) and the MIC (Escherichia coli [10]) was 0.125 µg/mL (≈ 0.391 µM). It also gave an inhibition zone (IZ) (Escherichia coli [25]) of 27 mm, an inhibition zone (IZ) (Escherichia coli [26]) of 31 mm and an inhibition zone (IZ) (Escherichia coli [27]) of 28 mm. The CFU (Escherichia coli [28]) was 1 10^8/ml, the CFU (Escherichia coli [29]) was 0 mL⁻¹ and the CFU (Escherichia coli [30]) was 0 mL⁻¹.
